Series [1] deals with Glutamate [NMDA] receptor (Homo sapiens) (UniProt Q05586+Q12879+Q13224+O15399+O60391+Q14957+Q8TCU5). The experiment in a line: Antagonist activity at NMDA receptor in human SH-SY5Y cells assessed as reduction in NMDA/glycine-stimulated calcium influx at 10 uM preincubated for 30 mins in presence of Mag-Fura-2/AM dye followed by NMDA/glycine stimulation and measured over 35 secs by fluorescence assay (reference value: 100%). It is filed as cell-based. A digest of the protocol: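 SH-SY5Y cells loaded with ratiometric Ca indicator Mag-Fura-2/AM, incubated with compound at 10 µM for 30 min at 37 °C, then stimulated with concentrated NMDA/glycine solution; fluorescence change from cytosolic Ca rise read on plate reader. % NMDAr inhibition calculated relative to MK-801 (10 µM); DMSO vehicle. Mean of at least 9 independent experiments.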

The target of series [2] is Voltage-gated L-type calcium channel (Homo sapiens, UniProt Q13936+Q13698+Q01668+O60840). The experiment in a line: Inhibition of voltage-dependent L-type calcium channel in human SH-SY5Y cells assessed as reduction in KCl-stimulated calcium influx at 100 uM preincubated for 30 mins in presence of Mag-Fura-2/AM dye followed by KCl stimulation and measured over 35 secs by fluorescence assay. It is filed as cell-based. The note with it: 35 s.

Series [3] has as its system SH-SY5Y. Nature of the series: Neuroprotective activity in human SH-SY5Y cells assessed as reduction in MPP+ induced cytotoxicity at 5 to 10 uM preincubated for 2 hrs followed by MPP+ addition measured after 48 hrs by MTT assay. It is filed as functional, cell-based. (In general: Tetrazolium dyes change colour on reduction, which living cells bring about.)
Series [4] deals with T1, Amine oxidase [flavin-containing] B (Homo sapiens, UniProt P27338).
T1 sequence (P27338 whole entry): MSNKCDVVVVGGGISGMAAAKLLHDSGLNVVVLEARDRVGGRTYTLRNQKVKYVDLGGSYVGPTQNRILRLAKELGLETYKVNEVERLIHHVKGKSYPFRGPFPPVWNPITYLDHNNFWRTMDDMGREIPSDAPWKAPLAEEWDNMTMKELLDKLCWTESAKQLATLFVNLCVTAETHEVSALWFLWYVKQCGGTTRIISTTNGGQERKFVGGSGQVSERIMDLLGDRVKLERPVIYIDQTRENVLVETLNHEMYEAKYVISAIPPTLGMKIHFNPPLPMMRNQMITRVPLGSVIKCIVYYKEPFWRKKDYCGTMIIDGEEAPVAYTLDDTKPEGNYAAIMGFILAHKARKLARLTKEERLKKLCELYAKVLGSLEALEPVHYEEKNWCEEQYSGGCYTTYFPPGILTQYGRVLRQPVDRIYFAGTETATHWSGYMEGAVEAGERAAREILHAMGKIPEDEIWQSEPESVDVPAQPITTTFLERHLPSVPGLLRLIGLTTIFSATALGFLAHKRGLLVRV
Nature of the series: Inhibition of recombinant human MAO-B using kynuramine as substrate after 20 mins by fluorescence assay.

For series [5], the target named is T2, Amine oxidase [flavin-containing] A (Homo sapiens, UniProt P21397).
T2 sequence (P21397 whole entry): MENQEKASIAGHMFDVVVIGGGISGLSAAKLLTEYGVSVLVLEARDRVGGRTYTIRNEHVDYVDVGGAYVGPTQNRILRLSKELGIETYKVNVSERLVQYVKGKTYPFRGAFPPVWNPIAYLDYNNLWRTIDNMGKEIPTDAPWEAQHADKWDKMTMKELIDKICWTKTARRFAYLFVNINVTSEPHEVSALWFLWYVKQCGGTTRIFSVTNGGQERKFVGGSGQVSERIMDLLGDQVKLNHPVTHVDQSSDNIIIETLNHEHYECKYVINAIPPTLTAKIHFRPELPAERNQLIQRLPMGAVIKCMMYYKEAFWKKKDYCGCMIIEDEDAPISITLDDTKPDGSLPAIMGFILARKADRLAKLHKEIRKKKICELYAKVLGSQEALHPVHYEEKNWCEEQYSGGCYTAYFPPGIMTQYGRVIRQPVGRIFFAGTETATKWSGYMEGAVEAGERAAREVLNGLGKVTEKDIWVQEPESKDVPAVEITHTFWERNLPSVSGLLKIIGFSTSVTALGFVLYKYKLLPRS
The experiment in a line: Inhibition of recombinant human MAO-A using kynuramine as substrate after 20 mins by fluorescence assay.

Series [6] can be described thus: Cytotoxicity against human SH-SY5Y cells assessed as cell viability at 10 uM after 48 hrs by MTT assay (reference value: 100%). Type of series: cell-based. As to conditions: read-out: Activity. The gist of the method:
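SH-SY5Y cells exposed to compound at 10, 50 or 100 µM for 48 h; viability by MTT, read spectrophotometrically. DMSO vehicle-treated cells set as 100% viability. Mean ± SEM, n = 3 with four fields per repeat; ANOVA.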

In series [7] the test system is SH-SY5Y. Nature of the series: Neuroprotective activity in human SH-SY5Y cells assessed as reduction in MPP+ induced cytotoxicity by measuring cell viability at 1 uM preincubated for 2 hrs followed by MPP+ addition and measured after 48 hrs by MTT assay (reference value: 45%). It is filed as functional.
The target of series [8] is T2, Amine oxidase [flavin-containing] A. The experiment in a line: Irreversible inhibition of recombinant human MAO-A at 2 times IC50 preincubated up to 60 mins followed by kynuramine substrate addition and measured after 20 mins by fluorescence assay. The gist of the method: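 Recombinant human MAO-A is preincubated with inhibitor for 0, 15, 30 or 60 min, then the kynuramine reaction is started. Residual oxidation rate is read as 4-hydroxyquinoline fluorescence (RFU). Results are the mean of three independent experiments.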

Series [9] addresses T1, Amine oxidase [flavin-containing] B. The experiment in a line: Reversible inhibition of recombinant human MAO-B at 2 times IC50 preincubated up to 60 mins followed by kynuramine substrate addition and measured after 20 mins by fluorescence assay.
The target is the same in series [10]. The experiment in a line: Inhibition of recombinant human MAO-B using kynuramine as substrate after 20 mins by fluorescence assay relative to control. A digest of the protocol: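 Recombinant human MAO-B oxidises kynuramine. The product, 4-hydroxyquinoline, is read by fluorescence in the supernatant (excitation 310 nm, emission 400 nm).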

16 compounds from ChEMBL document CHEMBL4330068, “Design, synthesis and evaluation of pentacycloundecane and hexacycloundecane propargylamine derivatives as multifunctional neuroprotective agents” (Eur J Med Chem, 2019) can be followed below.

Structures are written as SMILES. Activity calls are given as the source filed them. The calls are words filed in the database; no cut-off is given here.

One may read the inhibition as the change of the read-out against control, counted positive when it falls. As to `C#CCNCc1ccc(CNC23OC4C5C6CC(C7C6C4C72)C53)cc1` (stereo unspecified), the inhibition in series [1] was 31.4%.
On the same count and under the same terms, the figure for `c1cc(C/N=C2\C3C4CC5C6C4C2C6C2(OCCO2)C53)ccc1C/N=C1/C2C3CC4C5C3C1C5C1(OCCO1)C42` (stereo unspecified) is 70.5%; for `C#CCNCc1ccc(C/N=C2/C3C4CC5C6C4C2C6C2(OCCO2)C53)cc1` (stereo unspecified) it is 88.3%.
Turning to `C#CCNC12OC3C4C5CC(C6C5C3C61)C42` (stereo unspecified), in series [2], the “inhibition (INH)” value is on record as “Not Active”. The inhibition result in series [1] is “inactive”.
Regarding `C#CCNCc1ccc(CNC2C3C4CC5C6C4C2C6C2(OCCO2)C53)cc1` (stereo unspecified), the inhibition in series [1] was 63.9%.
The IC50 is the concentration at which inhibition is half-maximal. Regarding `c1ccc(CNC23OC4C5C6CC(C7C6C4C72)C53)cc1` (stereo unspecified), the result with SH-SY5Y [3] was Active. Moreover, the concentration for half-maximal inhibition (IC50) in series [4] and in series [5] was greater than 100 µM each time. Further, the viability at 48 h, 10 µM in series [6] was found to be 86%. Also, the Activity in the series with SH-SY5Y [7] amounted to 66%. The inhibition in series [1] was determined as 32.5%.
Take `COCCOC(=O)C1=C(C)NC(C)=C(C(=O)OC(C)C)C1c1cccc([N+](=O)[O-])c1` (stereo unspecified): the inhibition entry in series [1] was “inactive”.
In the case of `Nc1ccc(CN2C3C4C5CC6C7C5C3C7C2(O)C64)cc1` (stereo unspecified), the outcome with SH-SY5Y [3] was Active. In addition, the IC50 in [4] and in [5] was greater than 100 µM in each case. The viability at 48 h, 10 µM in [6] came out at 101%. Moreover, in the series with SH-SY5Y [7], the Activity is 31%. The inhibition in series [1] stood at 11.9%.
With `C#CCNCc1ccc(CN2C3C4C5CC6C7C5C3C7C2(O)C64)cc1` (stereo unspecified), the outcome in the series on SH-SY5Y [3] was Active. For the same compound, the figures for the concentration for half-maximal inhibition (IC50) in series [4] and in series [5] were 3.8 µM and 56.2 µM, respectively. For the same compound, the “inhibition (INH)” value in series [8] and in [9] was “Active” throughout. For the same compound, in [6], the viability at 48 h, 10 µM is 98%. The Activity with SH-SY5Y [7] was determined as 43%. In addition, in series [1], the inhibition was determined as 0.6%.
Regarding `Nc1ccc(CNC23OC4C5C6CC(C7C6C4C72)C53)cc1` (stereo unspecified), the inhibition result in series [1] was “inactive”.
The same measure, in the same setting: the figure for `Nc1ccc(C/N=C2/C3C4CC5C6C4C2C6C2(OCCO2)C53)cc1` (stereo unspecified) is 63.1%.
Consider `NCc1ccc(CN2C3C4C5CC6C7C5C3C7C2(O)C64)cc1` (stereo unspecified), for which the outcome in the series with SH-SY5Y [3] was Active. Also, the IC50 in [4] and in [5] was greater than 100 µM each time. The viability at 48 h, 10 µM in series [6] came out at 107%. For the same compound, the Activity with SH-SY5Y [7] was 46%. In series [1], the inhibition was determined as 59%.
With `NCc1ccc(CNC2C3C4CC5C6C4C2C6C2(OCCO2)C53)cc1` (stereo unspecified), in series [1], the inhibition entry was “inactive”.
In the case of `ClCc1ccc(CNC23OC4C5C6CC(C7C6C4C72)C53)cc1` (stereo unspecified), the inhibition in series [1] was 26.1%.
In the case of `C#CCN1C2C3C4CC5C6C4C2C6C1(O)C53` (stereo unspecified), the “inhibition (INH)” value was 6% in series [10] and “Not Active” in series [2]. For the same compound, in series [1], the inhibition stood at 4%.
For `NCc1ccc(C/N=C2/C3C4CC5C6C4C2C6C2(OCCO2)C53)cc1` (stereo unspecified), in series [1], the inhibition amounted to 49.5%.
